Experimental data: the EternaBench riboswitch data

Key:
MS2 coat protein [1] = experiment: apparent Kd, MS2 coat protein; higher = weaker binding; RNA-MaP array; theophylline 2 mM where present
Procedure, shortened: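 Each design was made on Illumina sequencing-chip clusters by stalled E. coli RNA polymerase and titrated with SNAP-549-labelled MS2 coat protein from 0.7 or 1.5 nM, doubling to 3 µM, in the absence and then the presence of constant ligand. The buffer was 100 mM Tris-HCl pH 7.5, 80 mM KCl, 4 mM MgCl2, BSA, DTT, yeast tRNA and Tween-20. The apparent Kd is the median of filtered per-cluster fits of binding curves, with green signal normalised to red-channel RNA signal and control-cluster median Fmax.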

MS2 coat protein [2] = experiment: apparent Kd, MS2 coat protein; higher = weaker binding; RNA-MaP array
Procedure, shortened: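 Binding of fluorescently labeled MS2 coat protein, at 1.5 nM to 3 μM and room temperature, was measured with or without input ligand on designed RNAs transcribed on an Illumina sequencing chip from sequenced DNA templates. Apparent Kd was defined as the median of per-cluster binding-curve fits. No design measured on fewer than 10 clusters was kept.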

[3] = designed as: OFF switch for theophylline, no ligand
[4] = ligand present: theophylline, designed as: OFF switch for theophylline
[5] = designed as: ON switch for theophylline, no ligand
[6] = ligand present: theophylline, designed as: ON switch for theophylline
[7] = designed as: ON switch for flavin mononucleotide, no ligand
[8] = ligand present: flavin mononucleotide, designed as: ON switch for flavin mononucleotide
[9] = designed as: OFF switch for flavin mononucleotide, no ligand
[10] = ligand present: flavin mononucleotide, designed as: OFF switch for flavin mononucleotide

Which “apparent Kd” value (MS2 coat protein [1]; [3]) does the source give for “AGACAUGAGGAUCACCCAUGUAGUAUGGAUACCAGAUGUAGAUUAGUCCCUUGGCAGCUGUGGUGAAGUGAUGCAUUGCUCCUAG” here?
Its value is 23.4 nM.

And the “apparent Kd” value (MS2 coat protein [1]; [4])?
Its value is 25.9 nM.

For “UCCUCCUCCGCAAGGAGGAGGAGUUGCGAUACCAGCACGGAAACGUGCCCUUGGCAGCGCACAUGAGGAUCACCCAUGUCAUGUU”, which “apparent Kd” value (MS2 coat protein [1]; [3]) is on record?
The value was 18 nM.

And the “apparent Kd” value (MS2 coat protein [1]; [4])?
Its value is 24 nM.

With “GGGAAUGAACGUGAUACCAGAGAUCCGGUCUCCGUCACUCUACAUGAGGAUCACCCAUGUCUCCCUUGGCAGCACCGUCAUCGGG” as the sequence, how does the “apparent Kd” value (MS2 coat protein [1]; [3]) read?
The value was 34.4 nM.

What about the “apparent Kd” value (MS2 coat protein [1]; [4]) of the same sequence?
Its value is 61 nM.

With “AUAUUACAUGUUAUUAUACGGUAUACUGAUACCAGUGUUUCUAUUCACCCUUGGCAGCAGCAACAUGAGGAUCACCCAUGUAUUA” as the sequence, how does the “apparent Kd” value (MS2 coat protein [1]; [5]) read?
Its value is 16.7 nM.

What about the “apparent Kd” value (MS2 coat protein [1]; [6]) of the same sequence?
The value was 16.9 nM.

“UGUUUGGUGCGCGAGUGUUGGAUAAUUGAUACCAGUGUAGAAGAGCGCCCUUGGCAGCGAAUCCUAACAUGAGGAUCACCCAUGU” was tested. Which “apparent Kd” value (MS2 coat protein [1]; [5]) did it give?
Its value is 40 nM.

What about the “apparent Kd” value (MS2 coat protein [1]; [6]) of the same sequence?
The value was 57.3 nM.

What does the source list for “UGCAAAUGAUGAGAUACCAGUUCAGUUAAAUACAUGAGGAUCACCCAUGUCAGGGAACUCAACCCUUGGCAGCUCGAUGCACUCA”?
apparent Kd (MS2 coat protein [2]; [5]): 56.2 nM; apparent Kd (MS2 coat protein [2]; [6]): 14.9 nM

Which results are given for “AUAAAAGCCACAUGAGGAUCACCCAUGUAGCAGGAAGCCAGCAAGGAUAUCGCAACAGGAGGGAUCGAGAAGGAGCGUAACUAA”?
apparent Kd (MS2 coat protein [2]; [7]): 23.7 nM; apparent Kd (MS2 coat protein [2]; [8]): 18.2 nM

How did the “apparent Kd” value (MS2 coat protein [2]; [9]) turn out when “AACGCGCAAGAGAAGGGACGGGAGAUUCCGUGGGCUCUGAUCCUACAUGAGGAUCACCCAUGUAGUCAGGAUAUCUGGAGACGC” was run?
Its value is 106 nM.

And the “apparent Kd” value (MS2 coat protein [2]; [10])?
The value was 124 nM.

What does the source list for “CCCAAAGACACAUGAGGAUCACCCAUGUUCCGCAAACAAUUGGAGGAUAUGAAGGAACGCAGCAAACAGAAGGCCAUAAAUAGC”?
apparent Kd (MS2 coat protein [2]; [7]): 16.8 nM; apparent Kd (MS2 coat protein [2]; [8]): 9.67 nM

What does the source list for “GUCGAAUCCUGAGGAUAUUCAGUGAUGGCUCAGACAUGAGGAUCACCCAUGUUACUCAGUGAGCGGAAGAAGGCAGCCUUCGGG”?
apparent Kd (MS2 coat protein [2]; [7]): 163 nM; apparent Kd (MS2 coat protein [2]; [8]): 131 nM

With “AAUGAAUCCAAGAAGGAACACCAGGCGCACGUAAUCCAACAUGAGGAUCACCCAUGUAUAUUCUGUAAGGAUAUUGGAUUAAAG” as the sequence, how does the “apparent Kd” value (MS2 coat protein [2]; [9]) read?
Its value is 7.45 nM.

And the “apparent Kd” value (MS2 coat protein [2]; [10])?
Its value is 7.24 nM.

Which “apparent Kd” value (MS2 coat protein [2]; [9]) does the source give for “UUAGUACUAGGAUAUACGAUGGAAAGGAGAGCCUUACAAAUACAUGAGGAUCACCCAUGUAGAAGGAGUUGCCA” here?
The value was 6.27 nM.

What about the “apparent Kd” value (MS2 coat protein [2]; [10]) of the same sequence?
The value was 5.93 nM.

For “UAACUGGACCAGAAGGGAGCGCGUCGCGCAUCAACAUACAUGAGGAUCACCCAUGUUCGAGAGUCUCAGGAUAUGGCCGGUAUA”, which “apparent Kd” value (MS2 coat protein [2]; [7]) is on record?
The value was 9.92 nM.

What about the “apparent Kd” value (MS2 coat protein [2]; [8]) of the same sequence?
Its value is 7.91 nM.

For “GCUCUCCAAGGAUAUUAGGUGUGUUACAUGAGGAUCACCCAUGUUUUCCAAUGAAUCGUCUAAGAAGGUGGCUAUU”, which “apparent Kd” value (MS2 coat protein [2]; [9]) is on record?
Its value is 14.3 nM.

What about the “apparent Kd” value (MS2 coat protein [2]; [10]) of the same sequence?
The value was 12.9 nM.

For “GACCAACAUGAGGAUCACCCAUGUCGAGUUGGAAGUUUUACGAGAAGGAUCCUCCUGCCGAGCGGAUAGGAUAUCGAAACGGAC”, which “apparent Kd” value (MS2 coat protein [2]; [9]) is on record?
The value was 11.5 nM.

And the “apparent Kd” value (MS2 coat protein [2]; [10])?
The value was 8.93 nM.

Which results are given for “GACUAACAUGAGGAUCACCCAUGUGAAGAUACCAGUAAUUUCACCUACCCUUGGCAGCUUUUUUUGAACGGCCUGAAUGCCUUGU”?
apparent Kd (MS2 coat protein [2]; [5]): 11.3 nM; apparent Kd (MS2 coat protein [2]; [6]): 17.1 nM

Which results are given for “GUAUGGCUCGAGGAUAUGUACGUAGGAGACUAGACAGAAGGCGAUACAUGAGGAUCACCCAUGUCCUAUUAACC”?
apparent Kd (MS2 coat protein [2]; [9]): 188 nM; apparent Kd (MS2 coat protein [2]; [10]): 129 nM

For “AUAUGCGAUUGAGGAUAUAGGGAGAGGCUAACUCUAGAAGGCAAUGUAUGGAAUAGCUUACACAUGAGGAUCACCCAUGUUGCU”, which “apparent Kd” value (MS2 coat protein [2]; [7]) is on record?
Its value is 9.73 nM.

And the “apparent Kd” value (MS2 coat protein [2]; [8])?
The value was 7.27 nM.

How did the “apparent Kd” value (MS2 coat protein [2]; [7]) turn out when “GGACUACAUGAGGAUCACCCAUGUUUUUAAGACACAGGAUAUGAUCACCGCGGACAUGUAUCAGAAGGGUGUACAU” was run?
Its value is 21.8 nM.

What about the “apparent Kd” value (MS2 coat protein [2]; [8]) of the same sequence?
Its value is 10.1 nM.

How did the “apparent Kd” value (MS2 coat protein [2]; [7]) turn out when “UCGUAGAUAGUAGGAUAUAAGGCCCUAGAGCAUUUAGAAGGACUUUUGAGACUAACAUGAGGAUCACCCAUGUUUCGCACAUGG” was run?
Its value is 297 nM.

And the “apparent Kd” value (MS2 coat protein [2]; [8])?
The value was 171 nM.

Which “apparent Kd” value (MS2 coat protein [2]; [5]) does the source give for “UUAUAAGCACCUGAUACCAGUAUGAACCCGUACAUGAGGAUCACCCAUGUUAAUUUCUAUUACCCUUGGCAGCAGCCUUUUUCCU” here?
The value was 19.4 nM.

And the “apparent Kd” value (MS2 coat protein [2]; [6])?
The value was 17.6 nM.

What does the source list for “GGUCCCAUGCGACAGGAUAUUGGAUGCAGCACAUGAGGAUCACCCAUGUAUACAGUUAUGGAUAACAAGAAGGGUCGCUUUGCAUA”?
apparent Kd (MS2 coat protein [2]; [7]): 45.3 nM; apparent Kd (MS2 coat protein [2]; [8]): 15.2 nM

For “GAAUUAUGACGUGAUACCAGUGGUCAAUACUGGGAACUUAACAUGAGGAUCACCCAUGUCCACCCUUGGCAGCACGCUGACAAUC”, which “apparent Kd” value (MS2 coat protein [2]; [3]) is on record?
Its value is 94 nM.

And the “apparent Kd” value (MS2 coat protein [2]; [4])?
The value was 236 nM.

For “CCUUUACAUGAGGAUCACCCAUGUGAAAUGGAUUGCGUAAAUAGAAGGCAUCAGAUCGUACAUGAUGAGGAUAUAUUAUCGAGU”, which “apparent Kd” value (MS2 coat protein [2]; [7]) is on record?
The value was 15.3 nM.

And the “apparent Kd” value (MS2 coat protein [2]; [8])?
The value was 7.44 nM.

With “ACAUGAGGAUCACCCAUGUGCCUCGAUAGGUAACUGAGACCCAGAAGGCCAGCGCGUUGCGCCUUGGAGGAUAUGGCAAACAAG” as the sequence, how does the “apparent Kd” value (MS2 coat protein [2]; [7]) read?
Its value is 34.5 nM.

What about the “apparent Kd” value (MS2 coat protein [2]; [8]) of the same sequence?
Its value is 19.7 nM.
